Test results: ChEMBL document CHEMBL3588801, “Thiosemicarbazones as Aedes aegypti larvicidal” (Eur J Med Chem, 2015)
≈ marks a conversion by molar mass, not a printed value. Where “and” joins values, the source holds several entries; their conditions need not be identical. Identical values can stand only once.

Legend:
Aedes aegypti [1] = test: Larvicidal activity against Aedes aegypti L4 stage larvae assessed as induction of larval mortality incubated for 48 hrs; assay type: functional; conditions: for LC50: Aedes aegypti, 48 h
In short: (§1)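 Adapted WHO larval test. Compound solubilized with Tween 80 co-solvent in distilled water as stock, then diluted. Fourth-instar A. aegypti larvae, 20 per beaker, in 20 mL test solution; four replicates per concentration, plus a compound-free negative control. Mortality scored after 48 h at 28 ± 2 °C, 70 ± 10 relative humidity (dead = no response to stimulus or failure to surface). LC50 from probit analysis.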

[2] = Cytotoxicity against BALB/c mouse splenocytes assessed as reduction in cell viability incubated for 24 hrs by beta-radiation counting based [3H]-thymidine incorporation assay; set-up: species or system Splenocyte
In short: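 BALB/c mouse splenocytes seeded at 6 × 10^5 cells/well in RPMI-1640 with 10% FBS and gentamycin; compound added in DMSO at six concentrations (1, 5, 10, 25, 50, 100) in triplicate; 24 h at 37 °C, 5% CO2; then 3H-thymidine pulse and beta counting. Viability as % incorporation versus solvent-only cells; saponin positive control; highest non-toxic concentration estimated.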

Aedes aegypti [3] = test: Larvicidal activity against Aedes aegypti; assay type: functional; in short: as §1
[4] = Lipophilicity log P of the compound; assay type: physicochemical; conditions: octanol/water
In short: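 Calculated rather than measured, alongside the B3LYP/6-311++G(d,p) dipole moment.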

[5] = biological target: T1, Sterol carrier protein 2 (Aedes aegypti) (UniProt Q86PR3); test: (§2) Inhibition of NBD-cholesterol binding to recombinant Aedes aegypti SCP-2 protein by fluorescence based assay
T1 sequence (whole entry): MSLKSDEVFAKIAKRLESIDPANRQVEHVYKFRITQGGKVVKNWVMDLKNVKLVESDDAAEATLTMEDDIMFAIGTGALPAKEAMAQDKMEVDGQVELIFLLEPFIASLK
In short: (§3)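 Competition assay with purified recombinant AeSCP-2, NBD-cholesterol and compound at increasing concentrations, read as fluorescence intensity. Separate NBD-cholesterol plus compound wells served as background where the compound interfered with fluorescence. Net signal is NBD-cholesterol/SCP-2/compound fluorescence minus that background, plotted as dose-response.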

Sterol carrier protein 2 = biological target: T2, Sterol carrier protein 2 (Aedes aegypti, UniProt Q86PR3); test: as §2; in short: as §3
T2 sequence (Q86PR3 whole entry): T1 sequence (whole entry)

| SMILES | log(1/LC50) (Aedes aegypti [1]) | LC50 (Aedes aegypti [1]) | MNTC at 24 h [2] | LC50 (Aedes aegypti [3]) | logP [4] | inhibition [5] | EC50 (Sterol carrier protein 2) |
| --- | --- | --- | --- | --- | --- | --- | --- |
| NC(=S)N/N=C/C=C/c1ccccc1 | 3.86 | 28.4 µg/mL and 138 µM | < 4.87 µM |  |  |  |  |
| CC(C)CNC(=O)/C=C/C=C/CC/C=C/c1ccc2c(c1)OCO2 [RETROFRACTAMIDE A] |  |  |  | 0.04 µg/mL (≈ 0.122 µM) |  |  |  |
| NC(=S)N/N=C/COc1cccc(Cl)c1Cl | 4.154 | 19.5 µg/mL and 70.1 µM | 17.9 µM |  | 3.3 |  |  |
| NC(=S)N/N=C/COc1ccc(Cl)cc1 | 4.046 | 21.9 µg/mL and 89.9 µM | 103 µM |  | 2.65 |  |  |
| NC(=S)N/N=C/c1ccc(Cl)cc1 | 3.873 | 28.8 µg/mL and 135 µM | 23.3 µM |  | 2.63 |  |  |
| CC(C)CNC(=O)/C=C/C=C/CCCC/C=C/c1ccc2c(c1)OCO2 [RETROFRACTAMIDE B] |  |  |  | 0.1 µg/mL (≈ 0.281 µM) |  |  |  |
| NC(=S)N/N=C/COc1ccc(Cl)c(Cl)c1 | 4.68 | 5.8 µg/mL and 20.9 µM | 89.8 µM |  | 3.3 |  |  |
| NC(=S)N/N=C/c1ccc(O)cc1 |  |  | 5.12 µM |  |  | Dose-dependent effect | 5 µM |
| NC(=O)N/N=C/c1ccc(Cl)c(Cl)c1 |  | > 200 µg/mL and > 862 µM | > 431 µM |  |  |  |  |
| NC(=S)N/N=C/COc1cccc(Cl)c1 | 3.542 | 70 µg/mL and 287 µM | 103 µM |  | 2.65 |  |  |
| COc1ccc(OC/C=N/NC(N)=S)cc1 | 3.298 | 120 µg/mL and 503 µM | 20.9 µM |  | 2.09 | Dose-dependent effect | 0.6 µM |
| NC(=S)N/N=C/COc1ccccc1 | 3.268 | 113 µg/mL and 538 µM | 119 µM |  | 2.01 |  |  |
| NC(=O)N/N=C/c1ccc(F)cc1 |  | > 200 µg/mL and > 1.1 mM | > 55.1 µM |  |  |  |  |
| CCCCC/C=C/C=C/C(=O)NCC(C)C [PELLITORIN] |  |  |  | 0.92 µg/mL (≈ 4.12 µM) |  |  |  |
| NC(=S)N/N=C/c1cccc(/C=N/NC(N)=S)c1 |  | > 200 µg/mL |  |  |  |  |  |
| NC(=S)N/N=C/COc1ccc(Br)cc1 | 4.036 | 26.5 µg/mL and 92 µM | > 347 µM |  | 2.9 |  |  |
| C/C(=N\NC(N)=S)C(C)Oc1ccc(Cl)c(Cl)c1 (stereo not drawn) |  | 3.95 µM |  |  | 4.87 |  |  |
| CC(C)CNC(=O)/C=C/C=C/CCCCCC/C=C/c1ccc2c(c1)OCO2 [GUINEENSINE] |  |  |  | 0.89 µg/mL (≈ 2.32 µM) |  |  |  |
| NC(=S)N/N=C/c1ccc(Br)cc1 | 3.91 | 31.7 µg/mL and 123 µM | < 3.87 µM |  | 2.87 |  |  |
| N/C(S)=N/N=C/c1ccc(Cl)c(Cl)c1 | 4.157 | 17.3 µg/mL and 69.7 µM | 20.2 µM |  | 3.27 |  |  |
| NC(=S)N/N=C/c1ccc(F)cc1 | 3.507 | 61.3 µg/mL and 311 µM | 25.4 µM |  | 2.18 |  |  |
